Active and inactive are the calls of the source. The rule behind the calls is not given here.
Columns and labels:
NCI-H1975 [1] = experiment: Antiproliferative activity against human NCI-H1975 cells assessed as reduction in cell viability incubated for 72 hrs by MTT assay; format: functional, cell-based; conditions: NCI-H1975, 72 h
[2] = target: Epidermal growth factor receptor (Homo sapiens, UniProt P00533)
A549 = experiment: cells; format: functional, cell-based; conditions: Homo sapiens, A549, 72 h;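 also: antiproliferative effect read out as loss of cell viability by MTT assay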
A-431 = experiment: cells; format: functional, cell-based; conditions: Homo sapiens, A-431, 72 h
[3] = target: Epidermal growth factor receptor (Homo sapiens, UniProt P00533, T790M)
Sequence of Epidermal growth factor receptor (Homo sapiens, UniProt P00533, T790M) (P00533 25-1210 T790M limits assumed): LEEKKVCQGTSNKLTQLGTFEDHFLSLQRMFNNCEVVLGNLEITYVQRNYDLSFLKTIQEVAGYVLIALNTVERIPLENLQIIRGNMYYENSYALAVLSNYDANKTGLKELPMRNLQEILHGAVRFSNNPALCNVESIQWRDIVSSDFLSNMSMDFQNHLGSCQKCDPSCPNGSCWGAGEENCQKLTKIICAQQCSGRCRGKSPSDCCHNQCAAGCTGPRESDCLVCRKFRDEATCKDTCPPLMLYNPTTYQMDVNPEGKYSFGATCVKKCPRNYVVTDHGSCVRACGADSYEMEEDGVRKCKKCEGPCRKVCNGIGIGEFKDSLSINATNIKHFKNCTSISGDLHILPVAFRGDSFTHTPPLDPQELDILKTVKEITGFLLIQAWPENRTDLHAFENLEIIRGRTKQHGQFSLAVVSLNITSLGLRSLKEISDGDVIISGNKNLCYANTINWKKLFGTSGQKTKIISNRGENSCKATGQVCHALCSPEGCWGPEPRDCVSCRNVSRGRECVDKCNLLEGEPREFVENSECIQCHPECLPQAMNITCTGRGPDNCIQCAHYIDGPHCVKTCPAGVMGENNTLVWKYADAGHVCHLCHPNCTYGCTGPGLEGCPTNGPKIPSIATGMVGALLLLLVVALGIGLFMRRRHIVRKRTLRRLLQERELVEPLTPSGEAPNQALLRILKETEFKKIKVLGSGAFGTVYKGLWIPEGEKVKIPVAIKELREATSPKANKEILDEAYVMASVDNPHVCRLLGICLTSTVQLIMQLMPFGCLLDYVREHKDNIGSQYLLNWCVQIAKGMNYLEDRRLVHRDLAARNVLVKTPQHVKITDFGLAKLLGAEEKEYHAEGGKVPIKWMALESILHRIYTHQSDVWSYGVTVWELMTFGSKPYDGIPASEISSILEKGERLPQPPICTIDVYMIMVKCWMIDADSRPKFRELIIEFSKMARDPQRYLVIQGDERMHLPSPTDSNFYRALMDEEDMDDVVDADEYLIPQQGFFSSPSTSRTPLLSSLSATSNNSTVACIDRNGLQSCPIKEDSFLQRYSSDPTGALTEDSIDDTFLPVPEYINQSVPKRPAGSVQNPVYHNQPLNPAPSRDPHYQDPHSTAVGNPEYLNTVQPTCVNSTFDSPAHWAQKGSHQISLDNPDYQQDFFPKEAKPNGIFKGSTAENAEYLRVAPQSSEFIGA

Carbonic anhydrase 2 = Carbonic anhydrase 2 (Homo sapiens, UniProt P00918); experiment: Inhibition of human carbonic anhydrase 2 using p-nitrophenyl acetate as substrate by UV-VIS spectrophotometric analysis
Carbonic anhydrase 9 = Carbonic anhydrase 9 (Homo sapiens, UniProt Q16790)
NCI-H1975 [4] = experiment: Induction of cell cycle arrest in human NCI-H1975 cells assessed as S phase at 2 uM incubated for 24 hrs by propidium iodide based flow cytometry analysis (reference value: 24.50 %); format: functional
NCI-H1975 [5] = experiment: Induction of apoptosis in human NCI-H1975 cells assessed as late apoptotic cells at 2 uM incubated for 24 hrs by annexin V-FITC and propidium iodide based flow cytometry analysis (reference value: 4.98 %); format: functional
NCI-H1975 [6] = experiment: Induction of apoptosis in human NCI-H1975 cells assessed as early apoptotic cells at 2 uM incubated for 24 hrs by annexin V-FITC and propidium iodide based flow cytometry analysis (reference value: 1.34 %); format: functional
NCI-H1975 [7] = experiment: Induction of apoptosis in human NCI-H1975 cells assessed as viable cells at 2 uM incubated for 24 hrs by annexin V-FITC and propidium iodide based flow cytometry analysis (reference value: 93.2 %); format: functional; conditions: read-out: Activity
NCI-H1975 [8] = experiment: Induction of cell cycle arrest in human NCI-H1975 cells assessed as G1 phase at 2 uM incubated for 24 hrs by propidium iodide based flow cytometry analysis (reference value: 60.76 %); format: functional
NCI-H1975 [9] = experiment: Induction of apoptosis in human NCI-H1975 cells assessed as necrotic cells at 2 uM incubated for 24 hrs by annexin V-FITC and propidium iodide based flow cytometry analysis (reference value: 0.455 %); format: functional
NCI-H1975 [10] = experiment: Induction of cell cycle arrest in human NCI-H1975 cells assessed as G2/M phase at 2 uM incubated for 24 hrs by propidium iodide based flow cytometry analysis (reference value: 14.74 %); format: functional
NCI-H1975 [11] = experiment: Downregulation of carbonic anhydrase in human NCI-H1975 cells at 2 uM incubated for 24 hrs in hypoxic condition by Western blot analysis; format: functional, cell-based
Outline: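 H1975 cells treated 24 h under hypoxia (1% O2, 94% N2, 5% CO2, 37 °C), with untreated cells as negative control. Lysed on ice for 30 min, spun at 20 000 g (4 °C, 10 min), protein measured by BCA. Equal protein run on 12% SDS-PAGE and moved to PVDF. Blocked in 5% milk/TBST, anti-CAIX overnight at 4 °C, peroxidase secondary 2 h, chemiluminescent detection.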

Sequence of Epidermal growth factor receptor (Homo sapiens, UniProt P00533) (P00533 whole entry): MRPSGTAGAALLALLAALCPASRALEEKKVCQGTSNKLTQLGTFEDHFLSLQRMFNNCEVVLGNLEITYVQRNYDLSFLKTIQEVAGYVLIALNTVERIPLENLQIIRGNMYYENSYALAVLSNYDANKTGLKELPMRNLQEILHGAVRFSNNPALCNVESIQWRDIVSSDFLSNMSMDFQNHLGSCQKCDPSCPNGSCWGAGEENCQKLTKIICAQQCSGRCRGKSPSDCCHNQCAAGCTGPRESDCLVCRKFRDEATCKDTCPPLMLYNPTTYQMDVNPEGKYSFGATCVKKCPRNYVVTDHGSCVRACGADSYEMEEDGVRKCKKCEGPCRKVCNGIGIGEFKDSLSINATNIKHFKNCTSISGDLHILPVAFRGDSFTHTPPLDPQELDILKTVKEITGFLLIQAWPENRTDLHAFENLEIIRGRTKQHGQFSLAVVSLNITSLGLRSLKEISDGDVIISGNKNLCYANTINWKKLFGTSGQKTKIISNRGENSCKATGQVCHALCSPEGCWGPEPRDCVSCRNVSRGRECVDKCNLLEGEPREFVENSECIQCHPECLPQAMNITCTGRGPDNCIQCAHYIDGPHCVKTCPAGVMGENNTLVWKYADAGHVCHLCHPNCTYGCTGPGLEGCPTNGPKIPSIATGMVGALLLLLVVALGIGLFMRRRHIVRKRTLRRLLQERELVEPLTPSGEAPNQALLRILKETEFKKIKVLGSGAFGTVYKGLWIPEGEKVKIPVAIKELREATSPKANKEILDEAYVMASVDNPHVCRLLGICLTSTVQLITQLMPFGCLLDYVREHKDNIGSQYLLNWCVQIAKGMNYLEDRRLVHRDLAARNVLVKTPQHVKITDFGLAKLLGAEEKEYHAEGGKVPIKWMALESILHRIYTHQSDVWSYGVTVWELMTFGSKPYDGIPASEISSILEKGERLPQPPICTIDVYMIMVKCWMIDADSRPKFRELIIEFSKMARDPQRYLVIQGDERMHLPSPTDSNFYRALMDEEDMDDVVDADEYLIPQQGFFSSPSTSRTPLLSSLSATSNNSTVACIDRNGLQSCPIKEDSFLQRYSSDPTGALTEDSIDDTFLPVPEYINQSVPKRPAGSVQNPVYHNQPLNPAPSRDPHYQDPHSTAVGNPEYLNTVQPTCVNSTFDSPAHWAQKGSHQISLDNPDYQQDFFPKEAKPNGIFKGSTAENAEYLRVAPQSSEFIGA

SMILES | IC50 (NCI-H1975 [1]) [µM] | IC50 [2] [µM] | IC50 (A549) [µM] | IC50 (A-431) [µM] | IC50 [3] [µM] | other results
NS(=O)(=O)c1ccc(CCNC(=S)Nc2ccc3ncnc(Nc4ccc(OCc5cccc(F)c5)c(Cl)c4)c3c2)cc1 | 5.16 | 0.0284 | 6.63 | 5.77 | 0.0667 | –
COc1cc2ncnc(Nc3ccc(Cl)c(C(F)(F)F)c3)c2cc1OCCCCC(=O)Nc1ccc(S(N)(=O)=O)cc1 | 3.22 | 0.0137 | 9.27 | 3.91 | 0.0375 | IC50 (Carbonic anhydrase 2): 0.356 µM; IC50 (Carbonic anhydrase 9): 0.224 µM
C#Cc1cccc(Nc2ncnc3cc(OC)c(OCCCCC(=O)Nc4ccc(S(N)(=O)=O)cc4)cc23)c1 | 18.8 | 0.0492 | 7.72 | 17.7 | 0.0485 | –
COc1cc2ncnc(Nc3ccc(OCc4cccc(F)c4)c(Cl)c3)c2cc1OCCCCC(=O)Nc1ccc(S(N)(=O)=O)cc1 | 5.67 | 0.0165 | 7.86 | 7.79 | 0.0228 | –
COc1cc2ncnc(Nc3ccc(F)c(Cl)c3)c2cc1OCCCN1CCOCC1 [GEFITINIB] | – | – | – | – | – | Activity (NCI-H1975 [4]): 18.76%; Activity (NCI-H1975 [5]): 5.44%; Activity (NCI-H1975 [6]): 7.78%; viability at 2 µM (NCI-H1975 [7]): 86.2%; Activity (NCI-H1975 [8]): 47.52%; Activity (NCI-H1975 [9]): 0.61%; Activity (NCI-H1975 [10]): 33.72%
CC(=O)Nc1nnc(S(N)(=O)=O)s1 | – | – | – | – | – | Activity (NCI-H1975 [11]): Active
